Results on two compounds are retold here after ChEMBL document CHEMBL1772977, “Synthesis and biological evaluation of novel 4-benzylpiperazine ligands for sigma-1 receptor imaging” (Bioorg Med Chem, 2011).

Assay [1] has as its target Sigma non-opioid intracellular receptor 1 (Rattus norvegicus, UniProt Q9R0C9). As to the kind of experiment: Displacement of (+)-[3H]pentazocine from sigma 1 receptor in rat brain membranes by competitive binding assay. It is filed as cell membranes. In a few lines:
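Sigma-1 competition binding used rat brain membranes as receptor material with (+)-[3H]pentazocine as radioligand. Ki was derived by Cheng–Prusoff from at least three independent experiments, each in triplicate, and is reported as mean ± SD.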

A short description of assay [2]: Displacement of [3H]ditolylguanidine from sigma 2 receptor in rat liver membrane by competitive binding assay. It is filed as cell membranes. The essentials: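 Sigma-2 competition binding used rat liver membranes with [3H]ditolylguanidine as radioligand. 10 µM dextrallorphan was present to mask sigma-1 sites. Ki was derived by Cheng–Prusoff from at least three independent experiments, each in triplicate, and is reported as mean ± SD.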

Sequence of Sigma non-opioid intracellular receptor 1 (Q9R0C9 whole entry): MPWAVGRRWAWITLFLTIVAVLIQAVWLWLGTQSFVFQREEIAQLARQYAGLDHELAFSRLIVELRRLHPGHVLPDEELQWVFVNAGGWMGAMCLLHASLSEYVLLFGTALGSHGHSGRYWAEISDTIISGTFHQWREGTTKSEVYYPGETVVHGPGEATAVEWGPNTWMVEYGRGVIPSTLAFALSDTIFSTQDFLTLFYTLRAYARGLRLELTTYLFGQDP

With `O=[N+]([O-])c1ccc(CN2CCN(Cc3ccc4c(c3)OCO4)CC2)cc1`, the values for the Ki in assay [1] and in assay [2] were 0.43 nM and 40.5 nM, respectively.

For `Cc1ccc(CN2CCN(Cc3ccc4c(c3)OCO4)CC2)cc1`, the values for the Ki in assay [1] and in assay [2] were 0.91 nM and 49.8 nM, respectively.
